This note sets out measurements from ChEMBL document CHEMBL1212911, “Identification of potent and selective amidobipyridyl inhibitors of protein kinase D” (J Med Chem, 2010).

Series [1] has as its target T1, Serine/threonine-protein kinase D1 (Homo sapiens, UniProt Q15139).
T1 sequence (Q15139 whole entry): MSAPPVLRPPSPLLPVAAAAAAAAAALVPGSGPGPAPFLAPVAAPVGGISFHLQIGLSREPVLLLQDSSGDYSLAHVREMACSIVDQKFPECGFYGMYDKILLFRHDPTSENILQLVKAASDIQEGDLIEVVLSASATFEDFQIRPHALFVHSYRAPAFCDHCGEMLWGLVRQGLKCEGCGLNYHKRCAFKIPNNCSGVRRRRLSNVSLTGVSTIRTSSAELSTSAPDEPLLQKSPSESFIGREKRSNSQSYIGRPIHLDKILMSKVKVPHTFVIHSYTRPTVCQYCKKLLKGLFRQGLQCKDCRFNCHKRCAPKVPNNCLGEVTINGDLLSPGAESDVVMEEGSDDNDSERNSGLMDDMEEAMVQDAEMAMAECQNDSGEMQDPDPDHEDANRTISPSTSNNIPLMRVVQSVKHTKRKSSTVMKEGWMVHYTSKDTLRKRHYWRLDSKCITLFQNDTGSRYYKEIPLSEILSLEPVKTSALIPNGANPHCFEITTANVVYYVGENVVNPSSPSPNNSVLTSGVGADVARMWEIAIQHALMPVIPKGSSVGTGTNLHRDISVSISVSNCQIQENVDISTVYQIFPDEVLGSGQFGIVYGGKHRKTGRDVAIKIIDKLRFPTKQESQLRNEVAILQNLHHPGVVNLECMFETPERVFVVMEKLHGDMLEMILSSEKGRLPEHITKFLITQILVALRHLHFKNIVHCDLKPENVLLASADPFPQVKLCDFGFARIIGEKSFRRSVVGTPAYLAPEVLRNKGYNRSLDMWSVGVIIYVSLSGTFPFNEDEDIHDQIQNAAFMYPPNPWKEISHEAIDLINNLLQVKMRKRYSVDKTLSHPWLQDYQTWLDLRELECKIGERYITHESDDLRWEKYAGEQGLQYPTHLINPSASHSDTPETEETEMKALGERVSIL
Nature of the series: Inhibition of PKD1 assessed as inhibition of HDAC5 neuclear export. The method in brief: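 Neonatal rat ventricular myocytes infected with adenovirus encoding GFP-HDAC5 and plated on gelatin-coated wells. Cells exposed to compound and stimulated with PGF2α for 2 h, then fixed. Cytoplasmic versus nuclear GFP intensity quantified by high-content imaging.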

In series [2] the target is T1, Serine/threonine-protein kinase D1. As to the kind of experiment: Inhibition of PKD1 by TR-FRET assay. The procedure, abridged:
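Full-length wild-type PKD1 expressed and purified from Sf9 cells, 0.2 μg/mL, in 35 mM Tris-HCl pH 7.5, 5 mM MgCl2, 0.02% Tween-20, 20 μM ATP, 1 mM DTT. Reaction started with 2 μM biotinylated syntide-2 and run 50 min at room temperature. Stopped with EDTA plus europium anti-rabbit IgG, anti-phospho-syntide-2 antibody and streptavidin-APC. LANCE TR-FRET 665/615 ratio read after 1 h. 11-point curves in triplicate gave IC50.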

Series [3] addresses T2, Serine/threonine-protein kinase D2 (Homo sapiens, UniProt Q9BZL6).
T2 sequence (Q9BZL6 whole entry): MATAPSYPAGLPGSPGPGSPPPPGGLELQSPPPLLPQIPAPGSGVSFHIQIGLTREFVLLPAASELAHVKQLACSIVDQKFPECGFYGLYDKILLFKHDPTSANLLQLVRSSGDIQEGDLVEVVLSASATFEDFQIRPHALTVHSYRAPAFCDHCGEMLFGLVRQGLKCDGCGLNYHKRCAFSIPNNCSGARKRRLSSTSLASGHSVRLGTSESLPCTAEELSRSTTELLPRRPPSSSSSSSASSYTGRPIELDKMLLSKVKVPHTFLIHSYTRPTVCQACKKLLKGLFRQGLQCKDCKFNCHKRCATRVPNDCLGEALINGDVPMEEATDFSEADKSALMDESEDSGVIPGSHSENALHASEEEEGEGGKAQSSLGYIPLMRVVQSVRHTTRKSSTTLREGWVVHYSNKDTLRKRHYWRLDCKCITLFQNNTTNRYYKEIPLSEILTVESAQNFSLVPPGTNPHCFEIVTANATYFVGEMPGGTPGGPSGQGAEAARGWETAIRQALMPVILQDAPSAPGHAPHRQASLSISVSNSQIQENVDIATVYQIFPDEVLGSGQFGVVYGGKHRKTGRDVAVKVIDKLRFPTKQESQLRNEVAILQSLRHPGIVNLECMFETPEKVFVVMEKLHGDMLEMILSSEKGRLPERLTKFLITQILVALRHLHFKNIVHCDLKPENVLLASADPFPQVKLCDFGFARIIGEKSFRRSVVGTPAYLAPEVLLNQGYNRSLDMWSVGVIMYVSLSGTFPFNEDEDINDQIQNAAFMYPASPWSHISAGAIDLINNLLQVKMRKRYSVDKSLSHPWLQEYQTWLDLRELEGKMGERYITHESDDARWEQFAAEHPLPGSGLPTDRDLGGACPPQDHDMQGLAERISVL
Nature of the series: Inhibition of PKD2 by TR-FRET assay.

Series [4] in a line: Volume of distribution at steady state in Sprague-Dawley rat at 2 mg/kg, iv and 5 mg/kg, po. Format: ADME, organism-based. As to conditions: in vivo, read-out: Vdss. The procedure, abridged:
(§1)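 Rats dosed iv 2 mg/kg (n = 2) or po 5 mg/kg (n = 3) in 10% NMP, 10% Cremophor, 80% pH 4.63 buffer. PK parameters derived from iv dosing, reported as mean ± SD.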

Series [5] in a line: Oral bioavailability in Sprague-Dawley rat at 5 mg/kg. Format: ADME, organism-based. Particulars: in vivo. The procedure, abridged:
as §1

Series [6] is described as follows: Cmax in rats after 5 mg/kg oral dose. The format is ADME, organism-based. On the set-up: dose 5 mg/kg, route oral. As to conditions: Sprague-Dawley, rat, in vivo.
A short description of series [7]: Clearance in Sprague-Dawley rat at 2 mg/kg, iv and 5 mg/kg, po. The format is ADME, organism-based. Particulars: in vivo. The procedure, abridged:
as §1

Series [8] in a line: Half life in rats after 2 mg/kg intravenous dose. As to conditions: Sprague-Dawley, rat, in vivo. Format: ADME, organism-based. Further details: dose 2 mg/kg, route intravenous. The procedure, abridged:
as §1

Series [9] in a line: AUC (0 to 8 hrs) in Sprague-Dawley rat at 5 mg/kg, po. Format: ADME, organism-based. Further details: time < 8 hr, dose 5 mg/kg, route oral. As to conditions: plasma.

As usually defined, the EC50 is the concentration giving half of the maximal effect. For orientation: IC50 means the concentration that gives 50% inhibition. A high value points to lower potency. What is called bioavailability is dose-corrected exposure relative to a reference, in per cent. A high value points to much systemic uptake. By Cmax is commonly meant the highest concentration seen after dosing. One may read the half-life as how long it takes for the measured level to halve. The AUC(0-t) is exposure summed from dosing to a finite time, without extrapolation to infinity.

As for `C[C@@H]1CN(c2cc(C(N)=O)cc(-c3ccnc(NC4CCCCC4)c3)n2)CCN1`, the EC50 in series [1] turned out to be 679 nM.
Take `NC(=O)c1cc(-c2ccnc(NC3CCCC3)c2)nc(N2CCNCC2)c1`: the IC50 in [2] was 6 nM; in series [3], 59 nM. In addition, the concentration giving a half-maximal response (EC50) in [1] was determined as 202 nM.
For `NCC1CCN(c2cc(C(N)=O)cc(-c3ccnc(NC4CCCCC4)c3)n2)CC1`, in that order: 46 nM, 212 nM and greater than 1000 nM.
Taken in the same sequence, the figures for `c1cc(-c2cc(-c3cc[nH]n3)cc(N3CCNCC3)n2)cc(NC2CCCCC2)n1` were 4 nM, 62 nM and 704 nM.
In the case of `O=C1NCc2c1cc(N1CCNCC1)nc2-c1ccnc(NC2CCCCC2)c1`, the IC50 in series [2] was determined as 1 nM. For the same compound, in series [1], the EC50 came to 115 nM.
Take `NC(=O)c1cc(-c2ccnc(NC3CCCCC3)c2)nc(N2CCOCC2)c1`: in [2], the IC50 was greater than 1000 nM.
Turning to `CC(C)Nc1cc(-c2cc(-c3cn[nH]c3)cc(N3CCNCC3)n2)ccn1`, the IC50 was less than 1 nM in [2] and 2 nM in series [3]. The EC50 in [1] was 92 nM.
Take `c1cc(-c2cc(-c3cn[nH]c3)cc(N3CCNCC3)n2)cc(NC2CCCCC2)n1`: the IC50 is less than 1 nM in series [2] and 1 nM in [3]. The EC50 in series [1] stood at 17 nM.
Regarding `Cn1ccc(Nc2cc(-c3cc(C#N)cc(N4CCNCC4)n3)ccn2)n1`, in series [1], the EC50 was 428 nM. Besides, the midpoint of inhibition in [3], the IC50, lay at 68 nM.
On to `C[C@H]1CN(c2cc(C(N)=O)cc(-c3ccnc(NC4CCCCC4)c3)n2)CCN1`, for which the IC50 is 8 nM in [2] and 86 nM in series [3]. The EC50 in series [1] amounted to 831 nM.
Taken in the same sequence, the figures for `NC(=O)c1cc(N[C@H]2CCNC2)nc(-c2ccnc(NC3CCCCC3)c2)c1` were 68 nM, 540 nM and greater than 1000 nM.
For `NC(=O)c1cc(-c2ccnc(NC3CCOCC3)c2)nc(N2CCNCC2)c1`, in that order: 1 nM, 9 nM and greater than 1000 nM.
Turning to `NC(=O)c1cc(-c2ccnc(Nc3ccccc3Cl)c2)nc(N2CCNCC2)c1`, the IC50 in series [2] came to 1 nM; in series [3], 8 nM. Further, the EC50 in [1] was 478 nM.
Taken in the same sequence, the figures for `CC(C)Nc1cc(-c2cc(C(N)=O)cc(N3CCNCC3)n2)ccn1` were 1 nM, 8 nM and 438 nM.
In the case of `O=C1NCc2c1cc(-c1ccnc(NC3CCCCC3)c1)nc2N1CCNCC1`, the Vd in [4] was found to be 35 L/kg. The compound further showed a bioavailability in series [5] of 5%. Further, in series [2], half-maximal inhibition (IC50) required 35 nM. The Cmax in [6] turned out to be 31 nM. Also, in [1], the EC50 is greater than 1000 nM. The compound further registered a clearance in series [7] of 86 mL/min/kg. In series [8], this compound gave a half-life of 6.2 h. Moreover, the AUC(0-t) at 8 h in series [9] was determined as 0.1 µM·h.
`FC(F)c1cc(-c2ccnc(NC3CCCCC3)c2)nc(N2CCNCC2)c1`: the IC50 in series [2] stood at 17 nM; in [3], 76 nM. For the same compound, in series [1], the EC50 worked out at 568 nM.
In the case of `N#Cc1cc(-c2ccnc(Nc3ccccc3)c2)nc(N2CCNCC2)c1`, the Vd in [4] is 7.8 L/kg. Also, the bioavailability in series [5] amounted to 18%. The values for the IC50 in series [2] and in series [3] were 5 nM and 35 nM, respectively. Also, the Cmax in series [6] amounted to 231 nM. For the same compound, the EC50 in series [1] turned out to be 378 nM. For the same compound, the clearance in series [7] was 31 mL/min/kg. For the same compound, in series [8], the half-life is 3.1 h. The same compound had an AUC(0-t) at 8 h in series [9] of 1.1 µM·h.
With `c1cc(-c2cc(-c3cn[nH]c3)cc(N3CCNCC3)n2)cc(NC2CCOCC2)n1`, the values for the IC50 in series [2] and in series [3] were less than 1 nM and 2 nM, respectively. Further, the EC50 in series [1] is 234 nM.
With `CCNc1cc(-c2cc(C(N)=O)cc(N3CCNCC3)n2)ccn1`, the IC50 in series [2] amounted to 4 nM; in series [3], 31 nM. For the same compound, in series [1], the EC50 was greater than 1000 nM.
Taken in the same sequence, the figures for `NC(=O)c1cc(-c2ccnc(NC3CCCCC3)c2)nc(N2CCCC(N)C2)c1` (centres undefined) were 14 nM, 168 nM and greater than 1000 nM.
For `Cn1ccc(Nc2cc(-c3cc(C(N)=O)cc(N4CCNCC4)n3)ccn2)n1`, in that order: 1 nM, 7 nM and 674 nM.
On to `NC(=O)c1cc(-c2ccnc(Nc3ccccc3)c2)nc(N2CCNCC2)c1`, for which the IC50 in [2] and in series [3] was 1 nM throughout. For the same compound, the EC50 in series [1] came out at 24 nM.
For `CN1CCN(c2cc(C(N)=O)cc(-c3ccnc(NC4CCCCC4)c3)n2)CC1`, the 50% inhibitory concentration (IC50) in series [2] turned out to be 25 nM; in series [3], 238 nM. The EC50 in series [1] stood at 752 nM.
As to `FC(F)(F)c1cc(-c2ccnc(NC3CCCCC3)c2)nc(N2CCNCC2)c1`, the bioavailability in series [5] stood at 31%. Also, the Cmax in series [6] was determined as 251 nM. Moreover, the EC50 in series [1] turned out to be 342 nM. In [9], this compound showed an AUC(0-t) at 8 h of 0.73 µM·h.
As to `NC(=O)c1cc(N[C@@H]2CCNC2)nc(-c2ccnc(NC3CCCCC3)c2)c1`, the IC50 in series [2] worked out at 2 nM; in series [3], 18 nM. Besides, the EC50 in series [1] is greater than 1000 nM.
Taken in the same sequence, the figures for `CC1(C)CN(c2cc(C(N)=O)cc(-c3ccnc(NC4CCCCC4)c3)n2)CCN1` were 55 nM, 427 nM and greater than 1000 nM.
